A short description of series [1]: folding enthalpy; higher = less favourable; fluorescence melt of hairpins on a sequencing array, two-state fit. Particulars: sodium 0.088 M. The procedure, abridged: (§1)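 In 50 mM Na-HEPES pH 8.0 containing 25 mM NaCl, hairpins from the library on a sequenced MiSeq flow cell were imaged for Cy3 fluorescence at 2.5 °C steps up to 60 °C, with Cy3 and quencher oligos annealed. After normalisation to pre-quench Cy3 and to control constructs, two-state fits with bootstrapping gave melting temperature and folding enthalpy. Four replicates were combined by inverse-variance weighting, and fitted temperatures were shifted up by 9.35 °C to match UV melts.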

A short description of series [2]: melting temperature; fluorescence melt of hairpins on a sequencing array, two-state fit, raised by 9.35 °C to match UV melts. Particulars: sodium 0.088 M. Summed up:
as §1

As to GGAAGCGGAAACGCTTTC (.(((((....))))).), in series [1], the folding enthalpy is -21.2 kcal/mol. Besides, the Tm in series [2] was 53.7 °C.

As to GGAAGCGGAAACGTTTCC ((((.((....)).)))), the folding enthalpy in series [1] is -39.7 kcal/mol. Besides, in series [2], the Tm is 49.8 °C.

Take GGAAGGGAAACCTTCC ((((((....)))))): the folding enthalpy in series [1] was -38 kcal/mol. In addition, in series [2], the Tm was found to be 55.2 °C.

In the case of GGAAGTCGAAAGACCTCC (((.(((....))).))), the folding enthalpy in series [1] was -27.1 kcal/mol. Also, in series [2], the Tm was determined as 43.3 °C.

As to GGAAGTCGAAAGACTCC (((.(((....)))))), in series [1], the folding enthalpy is -17.9 kcal/mol. Also, in series [2], the Tm was determined as 53 °C.

As for GGAAGTGGAAACACTCCC ((.((((....)))).)), in series [1], the folding enthalpy is -23 kcal/mol. Besides, the Tm in series [2] stood at 42.7 °C.

Regarding GGAAGTGGAAACGTTTCC ((((..(....)..)))), the folding enthalpy in series [1] is -13.3 kcal/mol. For the same sequence, in series [2], the Tm was 37.6 °C.

Consider GGAATACGAAAGTAGTCC (((.(((....))).))), for which the folding enthalpy in series [1] is -33.9 kcal/mol. Besides, the Tm in series [2] is 51.8 °C.

On to GGAATAGGAAACCATTCC (((((.(....).))))), for which, in series [1], the folding enthalpy was -25.7 kcal/mol. For the same sequence, the Tm in series [2] came to 34.3 °C.

Regarding GGAATCCCGAAAGGGTCC (((..(((....)))))), the folding enthalpy in series [1] is -13.2 kcal/mol. The Tm in series [2] stood at 33 °C.

As to GGAATCCGAAAGGACTCC (((.(((....))).))), the folding enthalpy in series [1] was -26.2 kcal/mol. Besides, the Tm in series [2] was found to be 46.3 °C.

As for GGAATCCGAAAGGATCC (((.(((....)))))), the folding enthalpy in series [1] was -19.6 kcal/mol. In addition, the Tm in series [2] came out at 50 °C.

Take GGAATCGAAAGATGATCC ((((((....)))..))): in series [1], the folding enthalpy was -17.8 kcal/mol. Besides, the Tm in series [2] is 29 °C.

Regarding GGAATCGAAAGATTCC ((((((....)))))), in series [1], the folding enthalpy was -32.3 kcal/mol. The Tm in series [2] came out at 64.3 °C.

As to GGAATGCCGAAAGGCTCC (((..(((....)))))), the folding enthalpy in series [1] is -10.2 kcal/mol. Besides, the Tm in series [2] was 34.5 °C.

As for GGAATGCGAAAGCAATCC (((.(((....))).))), the folding enthalpy in series [1] is -25.6 kcal/mol. In addition, the Tm in series [2] was 50.9 °C.

As to GGAATGCGAAAGCAGTCC (((.(((....))).))), the folding enthalpy in series [1] was -36.6 kcal/mol. For the same sequence, in series [2], the Tm came out at 61.2 °C.

As for GGAATGGGAAACTGTTCC ((((..(....)..)))), the folding enthalpy in series [1] is -25.8 kcal/mol. For the same sequence, the Tm in series [2] amounted to 35 °C.

GGAATTCGAAAGAATCC (((.(((....)))))): in series [1], the folding enthalpy was -20.9 kcal/mol. Further, the Tm in series [2] worked out at 39 °C.

In the case of GGAATTGAAAAATTCC ((((((....)))))), the folding enthalpy in series [1] is -28.9 kcal/mol. Further, the Tm in series [2] was determined as 48 °C.

Consider GGAATTGGAAACAATTCC (((((((....))))))), for which, in series [1], the folding enthalpy was -45.1 kcal/mol. For the same sequence, the Tm in series [2] was 56.3 °C.

With GGACAACGAAAGTTTTCC (((.(((....))).))), the folding enthalpy in series [1] was -29.2 kcal/mol. Further, the Tm in series [2] turned out to be 41.2 °C.

For GGACAAGGAAACTTGTCC (((((((....))))))), the folding enthalpy in series [1] was -45 kcal/mol. Moreover, the Tm in series [2] is 61 °C.

Take GGACACGAAAGTGCATCC ((((((....)))..))): the folding enthalpy in series [1] is -11.8 kcal/mol. The Tm in series [2] was determined as 32.7 °C.

Consider GGACACGAAAGTGCCTCC ((((((....)))..))), for which, in series [1], the folding enthalpy is -16.7 kcal/mol. Moreover, the Tm in series [2] was determined as 42.1 °C.

As for GGACACGAAAGTGGATCC ((((((....)))..))), the folding enthalpy in series [1] is -15.6 kcal/mol. In addition, the Tm in series [2] worked out at 40.3 °C.

In the case of GGACACGGAAACGCGTCC ((((.((....)).)))), the folding enthalpy in series [1] is -46.4 kcal/mol. The Tm in series [2] worked out at 54.6 °C.

In the case of GGACACGGAAACGTATCC (((.(((....))).))), the folding enthalpy in series [1] is -27.4 kcal/mol. Moreover, the Tm in series [2] turned out to be 40.9 °C.

Regarding GGACACGGAAACGTGTTC (.(((((....))))).), the folding enthalpy in series [1] is -24.8 kcal/mol. The Tm in series [2] was 54.9 °C.

On to GGACAGGCGAAAGCCTCC (((..(((....)))))), for which the folding enthalpy in series [1] is -9.93 kcal/mol. In addition, in series [2], the Tm was 31.1 °C.

As for GGACAGGGAAACTTGTCC (((((.(....).))))), the folding enthalpy in series [1] is -37.1 kcal/mol. Further, in series [2], the Tm came to 49 °C.

In the case of GGACCAGGAAACTGACCC ((..(((....)))..)), the folding enthalpy in series [1] is -10.6 kcal/mol. In series [2], the Tm came to 23.5 °C.

For the sequence GGACCCGAAAGGGATCC ((((((....))).))), the folding enthalpy in series [1] was -20.8 kcal/mol. Further, in series [2], the Tm was 54.2 °C.

Turning to GGACCCGAAAGGGGATCC ((((((....)))..))), the folding enthalpy in series [1] was -14.8 kcal/mol. In addition, the Tm in series [2] was found to be 51.4 °C.

Regarding GGACCCGAAAGGGTATCC ((((((....)))..))), the folding enthalpy in series [1] was -11 kcal/mol. Moreover, in series [2], the Tm was determined as 38.9 °C.

As to GGACCCGGAAACAGGTCC (((((.(....).))))), the folding enthalpy in series [1] is -39.7 kcal/mol. Also, in series [2], the Tm turned out to be 49.4 °C.

GGACCCGGAAACGGATCC (((.(((....))).))): the folding enthalpy in series [1] is -38.5 kcal/mol. In addition, the Tm in series [2] was 49.8 °C.

For the origin of these results see the array DNA melting data of Ke et al. (doi:10.1101/2024.01.08.574731).
